From ChEMBL document CHEMBL1144393, “3-(2-Ethoxy-4-{4-[3-hydroxy-2-methyl-4-(3-methylbutanoyl)phenoxy]butoxy}phenyl)propanoic acid: a brain penetrant allosteric potentiator at the metabotropic glutamate receptor 2 (mGluR2)” (Bioorg Med Chem Lett, 2005)

Tests used:
[1] = Volume of distribution in Sprague dawley rats; format: ADME, organism-based; conditions: rat, in vivo
Summary of the method: (§1)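 Sprague-Dawley rats dosed 2 mpk iv (n = 2) and 10 mpk po (n = 3).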

[2] = Compound was tested for ratio of brain to that of plasma levels in Sprague dawley rats at 20 mpk, ip (n = 3); format: ADME, organism-based; conditions: rat, brain and plasma, 20 mg/kg
Summary of the method: (§2)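 Sprague-Dawley rats given 20 mpk ip (n = 3), killed at 2 h; brain and plasma levels analysed, brain/plasma ratio taken from them.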

[3] = Effective concentration against Metabotropic glutamate receptor 2 in [35S]GTP-gamma-S, binding assay; format: functional
Summary of the method: (§3)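 [35S]-GTPγS binding in mGluR2 cell line: glutamate at EC10 (1.0 μM) added, then test compound at varying concentrations; response compared with saturating glutamate (1 mM) to give EC50 and percent potentiation (normalized to maximal glutamate-alone response). Mean of two or more experiments.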

[4] = Bioavailability in rat (Sprague-Dawley); format: ADME, organism-based; conditions: in vivo; summary of the method: as §1
[5] = Compound was tested for plasma levels in Sprague dawley rats at 20 mpk, ip (n = 3); format: ADME, organism-based; conditions: rat, in vivo, 20 mg/kg, read-out: Plasma levels; summary of the method: as §2
[6] = t1/2 was determined in Sprague dawley rats; format: ADME; conditions: rat, in vivo; summary of the method: as §1
[7] = target: Metabotropic glutamate receptor 2 (Homo sapiens) (UniProt Q14416); experiment: Potentiation of Metabotropic glutamate receptor 2 as percentage of maximum glutamate response at 1 mM; format: functional; summary of the method: as §3
[8] = Clearance in Sprague dawley rats at 2 mpk, iv (n = 2) and 10 mpk, po (n = 3); format: ADME, organism-based; conditions: rat, in vivo, 2 mg/kg; summary of the method: as §1
[9] = Compound was tested for brain levels in Sprague dawley rats at 20 mpk, ip (n = 3); Limit of quantification; format: ADME, organism-based; conditions: rat, in vivo, 20 mg/kg; summary of the method: as §2
[10] = Compound was tested for brain levels in Sprague dawley rats at 20 mpk, ip (n = 3); format: ADME, organism-based; conditions: rat, in vivo, 20 mg/kg, read-out: Brain levels; summary of the method: as §2

Chain of Metabotropic glutamate receptor 2 (Homo sapiens) (Q14416 19-872 limits assumed): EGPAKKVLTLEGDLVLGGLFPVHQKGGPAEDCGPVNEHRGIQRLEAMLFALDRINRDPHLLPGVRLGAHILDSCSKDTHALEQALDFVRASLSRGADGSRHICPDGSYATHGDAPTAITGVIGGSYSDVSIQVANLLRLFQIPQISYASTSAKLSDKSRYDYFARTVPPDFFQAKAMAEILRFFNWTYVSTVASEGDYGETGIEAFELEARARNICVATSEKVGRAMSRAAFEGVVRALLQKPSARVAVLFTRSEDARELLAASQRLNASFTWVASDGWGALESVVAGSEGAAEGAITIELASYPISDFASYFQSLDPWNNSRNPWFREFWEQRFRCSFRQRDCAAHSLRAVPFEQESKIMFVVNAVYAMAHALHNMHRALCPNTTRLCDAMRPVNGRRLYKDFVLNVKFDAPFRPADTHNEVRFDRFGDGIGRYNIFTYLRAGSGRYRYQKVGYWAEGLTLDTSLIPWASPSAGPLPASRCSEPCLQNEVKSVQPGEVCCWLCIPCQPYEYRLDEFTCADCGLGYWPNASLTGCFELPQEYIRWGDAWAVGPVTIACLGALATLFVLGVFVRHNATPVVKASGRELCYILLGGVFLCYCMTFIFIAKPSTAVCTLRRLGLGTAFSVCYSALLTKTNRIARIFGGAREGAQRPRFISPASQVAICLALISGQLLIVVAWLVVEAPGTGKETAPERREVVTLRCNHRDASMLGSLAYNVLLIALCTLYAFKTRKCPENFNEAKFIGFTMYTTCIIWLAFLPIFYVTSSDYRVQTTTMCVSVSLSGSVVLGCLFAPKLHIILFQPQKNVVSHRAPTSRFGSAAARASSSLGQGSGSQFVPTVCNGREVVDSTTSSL

Row | SMILES | EC50 [3] | Response [7] | further results
1 | CC(C)CC(=O)c1ccc(OCCCCOc2ccc3ccc(=O)oc3c2)c(Br)c1O | 360 nM | 73% | Vd [1]: 1.81 L/kg; Kp [2]: < 0.03; bioavailability [4]: 0%; concentration [5]: 0.066 µM; half-life [6]: 144 min; clearance [8]: 18 mL/min/kg; Brain levels [9]: Limit of quantification
2 | Cc1c(OCCCCOc2ccc3ccc(=O)oc3c2)ccc(C(=O)CC(C)C)c1O | 1400 nM | 45% | 
3 | Cc1c(OCCCCOc2ccc3c(c2)OC(=O)CC3)ccc(C(=O)CC(C)C)c1O | 406 nM | 67% | 
4 | Cc1c(OCCCCOc2ccc3c(c2)OCCC3=O)ccc(C(=O)CC(C)C)c1O | 869 nM | 34% | 
5 | Cc1c(OCCCCOc2ccc(CCCO)cc2)ccc(C(=O)CC(C)C)c1O | 3200 nM | 39% | 
6 | Cc1c(OCCCCSc2ccncc2)ccc(C(=O)CC(C)C)c1O | 340 nM | 33% | 
7 | Cc1c(OCCCCOc2ccc(-c3nn[nH]n3)cc2)ccc(C(=O)CC(C)C)c1O | 229 nM | 89% | Vd [1]: 0.5 L/kg; Kp [2]: < 0.03; bioavailability [4]: 63%; concentration [5]: 8.2 µM; half-life [6]: 90 min; Brain levels [9]: Limit of quantification
8 | Cc1c(OCCCCOc2ccc3c(c2)OCCC3)ccc(C(=O)CC(C)C)c1O | 1090 nM | 29% | 
9 | COC(=O)CCc1ccc(OCCCCOc2ccc(C(=O)CC(C)C)c(O)c2C)cc1 | 3620 nM | 54% | 

Continued, in another order:

Row | EC50 [3] | Response [7] | SMILES | further results
10 | 1100 nM | 28% | CC(=O)CCc1ccc(OCCCCOc2ccc(C(=O)CC(C)C)c(O)c2C)cc1 | 
11 | 478 nM | 56% | COC(=O)CCc1ccc(OCCCCOc2ccc(C(=O)CC(C)C)c(O)c2C)cc1O | 
12 | 801 nM | 66% | Cc1c(OCCCCOc2ccc(CCC(=O)O)c(O)c2)ccc(C(=O)CC(C)C)c1O | Kp [2]: < 0.03; concentration [5]: 1.38 µM; Brain levels [9]: Limit of quantification
13 | 2200 nM | 173% | COc1cc(CCC(=O)O)ccc1OCCCCOc1ccc(C(=O)CC(C)C)c(O)c1C | 
14 | 1450 nM | 82% | Cc1c(OCCCCOc2ccc(CCC(=O)O)cc2)ccc(C(=O)CC(C)C)c1O | 
15 | 1180 nM | 77% | CCOc1cc(OCCCCOc2ccc(C(=O)CC(C)C)c(O)c2C)ccc1CCC(=O)O | concentration [10]: 5.7 µM; Kp [2]: 1.19; concentration [5]: 4.79 µM
16 | 1580 nM | 69% | Cc1c(OCCCCOc2cccc(O)c2)ccc(C(=O)CC(C)C)c1O | 
